Experimental data reported in ChEMBL document CHEMBL1147663, “Structure-activity relationships of bifunctional peptides based on overlapping pharmacophores at opioid and cholecystokinin receptors” (J Med Chem, 2006).
Activity calls are given as the source filed them. The calls are words filed in the database; no cut-off is given here.

Experiments:
[1] = molecular target: Mu-type opioid receptor (Rattus norvegicus) (UniProt P33535); assay: (§1) Activity against [35S]GTP-gamma-S binding to rat mu opioid receptor expressed in HN9.10 cells; type: functional, cell-based
In short: (§2)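 Membranes (10 μg) from HN9.10 cells stably expressing hDOR or rMOR; various drug concentrations in duplicate or triplicate, 90 min at 30 °C in HEPES pH 7.4 with GDP, MgCl2, NaCl, 0.1 nM [35S]GTPγS; filtration, scintillation counting.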

Mu-type opioid receptor [2] = molecular target: T1, Mu-type opioid receptor (Rattus norvegicus, UniProt P33535); assay: as §1; type: functional, cell-based; in short: as §2
Mu-type opioid receptor [3] = molecular target: T1, Mu-type opioid receptor; assay: Displacement of [3H]DAMGO from rat mu opioid receptor expressed in HN9.10 cells; type: cell-based
In short: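 HN9.10 cell membranes (50 μg) expressing rMOR, 10 test concentrations with 1.0 nM [3H]DAMGO in 50 mM Tris pH 7.4 with peptidase inhibitors and BSA, 3 h at 25 °C, duplicates; filtration, scintillation counting. Nonspecific with 10 μM naloxone. Ki by Cheng–Prusoff.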

[4] = molecular target: T2, Gastrin/cholecystokinin type B receptor (Homo sapiens, UniProt P32239); assay: Displacement of [125I]CCK-8(SO3) from human CCK2 receptor expressed in HEK293 cells; type: cell-based
T2 sequence (P32239 whole entry): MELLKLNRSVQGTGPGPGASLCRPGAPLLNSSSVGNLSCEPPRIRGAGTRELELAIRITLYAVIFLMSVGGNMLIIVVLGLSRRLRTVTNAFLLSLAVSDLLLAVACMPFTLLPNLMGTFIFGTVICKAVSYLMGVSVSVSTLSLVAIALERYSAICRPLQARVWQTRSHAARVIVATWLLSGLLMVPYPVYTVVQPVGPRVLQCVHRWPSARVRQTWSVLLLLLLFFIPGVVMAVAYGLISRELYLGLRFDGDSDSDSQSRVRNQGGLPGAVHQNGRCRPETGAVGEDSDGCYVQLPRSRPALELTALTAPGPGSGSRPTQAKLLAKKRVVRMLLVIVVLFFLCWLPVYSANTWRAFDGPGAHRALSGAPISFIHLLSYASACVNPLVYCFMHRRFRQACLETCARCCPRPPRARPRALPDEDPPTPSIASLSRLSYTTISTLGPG

[5] = molecular target: T3, Delta-type opioid receptor (Homo sapiens, UniProt P41143); assay: Activity against [35S]GTP-gamma-S binding to human delta opioid receptor expressed in HN9.10 cells; type: functional, cell-based; in short: as §2
[6] = molecular target: T2, Gastrin/cholecystokinin type B receptor; assay: Antagonist activity at CCK2 receptor expressed in HEK293 cells assessed as accumulation of [3H]inositol phosphates by PI assay; type: functional, cell-based
[7] = molecular target: Delta-type opioid receptor (Mus musculus, UniProt P32300); assay: Agonist activity at delta opioid receptor assessed as inhibition of electrically stimulated ICR mouse vas deferens contraction; type: functional, tissue-based
In short: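 Vas deferens from male ICR mice, in 20 mL baths at 0.5 g tension, Mg-free oxygenated Krebs, 37 °C; electrical stimulation 0.1 Hz, 2.0 ms pulses, supramaximal voltage. Cumulative addition to maximal inhibition; integrity checked with 10 nM DPDPE. IC50 by Hill-equation nonlinear least-squares fit, at least four tissues.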

[8] = molecular target: T4, Cholecystokinin receptor type A (Homo sapiens, UniProt P32238); assay: Displacement of [125I]CCK-8(SO3) from human CCK1 receptor expressed in HEK293 cells; type: cell-based
T4 sequence (P32238 whole entry): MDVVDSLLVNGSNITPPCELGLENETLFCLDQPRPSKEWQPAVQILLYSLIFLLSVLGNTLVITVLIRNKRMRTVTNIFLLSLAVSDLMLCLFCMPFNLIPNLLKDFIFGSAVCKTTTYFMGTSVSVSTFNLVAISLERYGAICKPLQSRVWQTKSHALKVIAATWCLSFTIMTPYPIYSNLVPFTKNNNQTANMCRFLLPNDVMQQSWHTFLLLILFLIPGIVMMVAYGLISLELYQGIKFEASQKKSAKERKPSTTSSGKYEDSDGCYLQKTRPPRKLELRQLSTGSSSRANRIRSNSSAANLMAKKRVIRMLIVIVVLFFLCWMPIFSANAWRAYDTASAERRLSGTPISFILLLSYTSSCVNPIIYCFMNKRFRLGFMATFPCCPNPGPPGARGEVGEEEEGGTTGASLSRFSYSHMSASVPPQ

[9] = molecular target: T3, Delta-type opioid receptor; assay: Displacement of [3H]DPDPE from human delta opioid receptor expressed in HN9.10 cells; type: cell-based
In short: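 HN9.10 cell membranes (50 μg) expressing hDOR, 10 test concentrations with 1.0 nM [3H]DPDPE in 50 mM Tris pH 7.4 with peptidase inhibitors and BSA, 3 h at 25 °C, duplicates; filtration, scintillation counting. Nonspecific with 10 μM naloxone. Ki by Cheng–Prusoff.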

Mu-type opioid receptor [10] = molecular target: Mu-type opioid receptor (Cavia porcellus, UniProt P97266); assay: Agonist activity at mu opioid receptor assessed as inhibition of electrically stimulated Hartley guinea pig ileum contraction; type: functional, tissue-based
In short: (§3)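 Longitudinal muscle–myenteric plexus strips from male Hartley guinea pig ileum, 1 g tension, oxygenated Krebs at 37 °C; 0.1 Hz, 0.4 ms supramaximal stimulation. […] Integrity checked with 10 nM PL-017. Hill-equation fit, at least four tissues.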

[11] = molecular target: T5, Cholecystokinin receptor type A (Homo sapiens) (UniProt P32238); conditions: HEK293
T5 sequence (whole entry): T4 sequence (P32238 whole entry)

[12] = molecular target: Mu-type opioid receptor (Cavia porcellus) (UniProt P97266); assay: Agonist activity at mu opioid receptor assessed as inhibition of electrically stimulated Hartley guinea pig ileum contraction at 1 uM; type: functional, tissue-based; in short: as §3
Mu-type opioid receptor (Cavia porcellus), sequence (P97266 whole entry): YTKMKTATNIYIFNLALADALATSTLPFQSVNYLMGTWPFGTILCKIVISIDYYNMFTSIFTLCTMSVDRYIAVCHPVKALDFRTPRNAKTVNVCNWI

Delta-type opioid receptor (Mus musculus, UniProt P32300), sequence (P32300 whole entry): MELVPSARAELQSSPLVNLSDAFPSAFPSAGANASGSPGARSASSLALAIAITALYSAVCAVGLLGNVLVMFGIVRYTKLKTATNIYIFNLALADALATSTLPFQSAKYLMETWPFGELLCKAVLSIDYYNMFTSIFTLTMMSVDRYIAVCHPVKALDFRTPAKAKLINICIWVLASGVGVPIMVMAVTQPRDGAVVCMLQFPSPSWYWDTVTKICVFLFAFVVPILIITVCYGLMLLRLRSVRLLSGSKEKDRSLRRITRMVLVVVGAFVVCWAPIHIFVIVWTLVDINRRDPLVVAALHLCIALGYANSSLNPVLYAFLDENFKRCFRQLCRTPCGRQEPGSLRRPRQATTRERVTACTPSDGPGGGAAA
Mu-type opioid receptor (Rattus norvegicus), sequence (P33535 whole entry): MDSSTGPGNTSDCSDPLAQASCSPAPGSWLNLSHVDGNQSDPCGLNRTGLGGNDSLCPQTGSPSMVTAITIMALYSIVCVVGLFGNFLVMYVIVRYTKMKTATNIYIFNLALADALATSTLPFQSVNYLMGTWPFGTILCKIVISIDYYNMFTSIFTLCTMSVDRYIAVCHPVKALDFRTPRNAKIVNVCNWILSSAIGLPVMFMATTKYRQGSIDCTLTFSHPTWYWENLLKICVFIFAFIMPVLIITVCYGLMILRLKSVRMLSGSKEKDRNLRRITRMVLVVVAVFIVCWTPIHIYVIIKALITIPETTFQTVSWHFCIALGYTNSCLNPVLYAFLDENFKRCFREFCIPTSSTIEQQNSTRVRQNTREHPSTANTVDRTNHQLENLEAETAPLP
T1 sequence (P33535 whole entry): as above
Mu-type opioid receptor (Cavia porcellus, UniProt P97266), sequence (P97266 whole entry): as the sequence (P97266 whole entry) above
T3 sequence (P41143 whole entry): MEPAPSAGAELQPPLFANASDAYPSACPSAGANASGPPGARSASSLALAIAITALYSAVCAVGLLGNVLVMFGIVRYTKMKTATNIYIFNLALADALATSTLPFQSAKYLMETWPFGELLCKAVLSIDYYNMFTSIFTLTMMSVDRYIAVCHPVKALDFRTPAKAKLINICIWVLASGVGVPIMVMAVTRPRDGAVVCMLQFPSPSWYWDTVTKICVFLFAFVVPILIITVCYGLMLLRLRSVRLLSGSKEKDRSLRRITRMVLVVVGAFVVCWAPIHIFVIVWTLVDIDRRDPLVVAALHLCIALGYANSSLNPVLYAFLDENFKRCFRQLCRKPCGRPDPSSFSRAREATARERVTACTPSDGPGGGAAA

Row | Compound | Emax [1] [%] | EC50 (Mu-type opioid receptor [2]) [nM] | IC50 (Mu-type opioid receptor [3]) [nM] | Ki (Mu-type opioid receptor [3]) [nM] | IC50 [4] [nM] | Ki [4] [nM] | EC50 [5] [nM] | Emax [5] [%] | EC50 [6] [nM] | IC50 [7] [nM] | IC50 [8] [nM] | Ki [8] [nM] | IC50 [9] [nM] | Ki [9] [nM] | IC50 (Mu-type opioid receptor [10]) [nM] | Log EC50 [11] | inhibition [12] [%]
1 | CCCC[C@@H](C(=O)N[C@@H](CC(=O)O)C(=O)N[C@@H](Cc1ccccc1)C(N)=O)N(C)C(=O)[C@H](Cc1c[nH]c2ccccc12)NC(=O)CNC(=O)[C@@H](Cc1ccccc1)NC(=O)[C@@H](N)Cc1ccc(O)cc1 | 300 | 22 | 245 | 100 | 15.1 | 15 | 2.5 | 84 | 16 | 65 | 3630 | 3600 | 18.6 | 1 | 100 | – | –
2 | CCCC[C@H](NC(=O)[C@@H](Cc1c[nH]c2ccccc12)NC(=O)CNC(=O)[C@@H](C)NC(=O)[C@@H](N)Cc1ccc(O)cc1)C(=O)N[C@@H](CC(=O)O)C(=O)N[C@@H](Cc1ccccc1)C(N)=O | 110 | 350 | 1290 | 590 | 2690 | 2700 | 130 | 91 | 330 | 1300 | 6460 | 6500 | 2000 | 860 | 2300 | – | –
3 | CCCC[C@@H](NC(=O)[C@@H](N)Cc1ccc(O)cc1)C(=O)NCC(=O)N[C@@H](Cc1c[nH]c2ccccc12)C(=O)N(C)[C@@H](CCCC)C(=O)N[C@@H](CC(=O)O)C(=O)N[C@@H](Cc1ccccc1)C(N)=O | 70 | 110 | 58.9 | 25 | 3.8 | 3.8 | 15 | 150 | 19 | 9 | – | – | 4.68 | 2 | 48 | – | –
4 | CCCC[C@@H](C(=O)N[C@@H](CC(=O)O)C(=O)N[C@@H](Cc1ccccc1)C(N)=O)N(C)C(=O)[C@@H](Cc1c[nH]c2ccccc12)NC(=O)CNC(=O)[C@@H](Cc1ccccc1)NC(=O)[C@@H](N)Cc1ccc(O)cc1 | 50 | – | 13.8 | 5.9 | 1.1 | 1.1 | 29 | 14 | 2.8 | 24 | 1100 | 1100 | 1 | 0.42 | 71 | inactive | –
5 | CCCC[C@@H](C(=O)N[C@@H](CC(=O)O)C(=O)N[C@@H](Cc1ccccc1)C(N)=O)N(C)C(=O)[C@H](Cc1c[nH]c2ccccc12)NC(=O)CNC(=O)[C@H]1CCCN1C(=O)[C@@H](N)Cc1ccc(O)cc1 | 210 | 900 | 6030 | 2600 | 2.69 | 2.7 | 890 | 110 | 36 | 890 | 10500 | > 10000 | 200 | 85 | – | – | 13
